What was measured:
[1] = target: Botulinum neurotoxin type A (Clostridium botulinum) (UniProt P0DPI0); experiment: Inhibition of Clostridium botulinum recombinant BoNT/A light chain at […] by reverse-phase HPLC analysis
Method in brief: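 Recombinant BoNT/A light chain was tested with a synthetic SNAP-25 187–203 peptide substrate (N-acetylated, C-aminated). The mix held 40 mM HEPES-0.05% Tween pH 7.3, 0.5 mg/ml BSA, 1 mM DTT, excess zinc and 20 µM inhibitor, at 37 °C, quenched with TFA. Cleaved and uncleaved peptide were separated by reverse-phase HPLC, and peak areas gave reaction rates and % inhibition.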

HepG2 = experiment: Cytotoxicity against human HepG2 cells after 48 hrs by MTT assay; format: cell-based; details: HepG2, 48 h
Plasmodium falciparum [2] = experiment: Antimalarial activity against multi drug resistant Plasmodium falciparum TM91C235 after 72 hrs by MSF assay; format: functional, organism-based; details: TM91C235, 72 h
[3] = Selectivity index, ratio of IC50 for human HepG2 cells to IC50 for Plasmodium falciparum W2; format: toxicity, cell-based; details: read-out: Ratio IC50
[4] = Selectivity index, ratio of IC50 for human HepG2 cells to IC50 for Plasmodium falciparum D2; format: toxicity, cell-based; details: read-out: Ratio IC50
Plasmodium falciparum [5] = experiment: Antimalarial activity against chloroquine-resistant Plasmodium falciparum W2 after 72 hrs by MSF assay; format: functional, organism-based; details: W2, 72 h
[6] = Selectivity index, ratio of IC50 for human HepG2 cells to IC50 for Plasmodium falciparum TM91C235; format: toxicity, cell-based; details: read-out: Ratio IC50
Plasmodium falciparum [7] = experiment: Antimalarial activity against chloroquine-sensitive Plasmodium falciparum D6 after 72 hrs by MSF assay; format: functional, organism-based; details: D6, 72 h
[8] = (§1) Half life in mouse liver microsomes at 10 uM by LC-MS/MS analysis; format: ADME, Microsome; details: liver microsomes
[9] = (§2) Half life in human liver microsomes at 10 uM by LC-MS/MS analysis; format: ADME, Microsome; details: liver microsomes
Plasmodium falciparum [10] = experiment: Antimalarial activity against multidrug-resistant Plasmodium falciparum TM90C2B after 72 hrs by MSF assay; format: functional, organism-based
Plasmodium falciparum [11] = experiment: Antimalarial activity against multidrug-resistant Plasmodium falciparum TM90C2A after 72 hrs by MSF assay; format: functional, organism-based
Method in brief: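 P. falciparum cultures at late-ring or early-trophozoite stage, 0.3% starting parasitemia and 2% hematocrit, were grown in plates predosed with quadruplicate 12-point two-fold dilutions in DMSO (final […]). Incubation was 72 h at 37 °C in 5% CO2/5% O2/90% N2. Lysis buffer with SYBR Green I (final 10x) was added, then 24 h dark at room temperature and fluorescence read. IC50/IC90 came from sigmoidal variable-slope nonlinear regression.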

Liver = experiment: as §1; format: ADME, Microsome; details: microsomes, 10 µM
Liver microsomes = experiment: as §2; format: ADME, Microsome; details: microsomes, 10 µM
Plasmodium falciparum [12] = experiment: Ratio of mefloquine IC50 to compound IC50 against Plasmodium falciparum TM91C235; format: functional

Sequence of Botulinum neurotoxin type A (Clostridium botulinum) (P0DPI0 2-448 limits assumed): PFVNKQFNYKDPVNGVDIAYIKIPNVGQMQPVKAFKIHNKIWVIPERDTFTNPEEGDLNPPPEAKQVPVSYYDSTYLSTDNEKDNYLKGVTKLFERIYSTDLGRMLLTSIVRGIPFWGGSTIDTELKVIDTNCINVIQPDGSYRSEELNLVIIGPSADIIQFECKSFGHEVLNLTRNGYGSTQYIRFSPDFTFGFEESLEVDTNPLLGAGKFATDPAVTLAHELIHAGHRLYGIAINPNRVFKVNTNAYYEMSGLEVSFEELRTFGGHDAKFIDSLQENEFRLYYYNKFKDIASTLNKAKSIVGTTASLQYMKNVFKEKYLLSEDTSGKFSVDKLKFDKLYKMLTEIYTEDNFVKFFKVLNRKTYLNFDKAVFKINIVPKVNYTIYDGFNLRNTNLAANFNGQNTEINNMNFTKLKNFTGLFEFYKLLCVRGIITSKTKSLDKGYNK

Row | Compound | inhibition [1] [%] | IC50 (HepG2) [nM] | IC50 (Plasmodium falciparum [2]) [nM] | selectivity ratio [3] | selectivity ratio [4] | IC50 (Plasmodium falciparum [5]) [nM] | selectivity ratio [6] | IC50 (Plasmodium falciparum [7]) [nM] | half-life at 10 µM [8] [h] | half-life at 10 µM [9] [h] | IC50 (Plasmodium falciparum [10]) [nM] | IC90 (Plasmodium falciparum [10]) [nM] | IC90 (Plasmodium falciparum [2]) [nM] | IC90 (Plasmodium falciparum [5]) [nM] | IC90 (Plasmodium falciparum [7]) [nM] | IC50 (Plasmodium falciparum [11]) [nM] | t1/2 (Liver) [h] | t1/2 (Liver microsomes) [h] | Ratio IC50 (Plasmodium falciparum [12])
1 | Fc1ccc(CNCCCNc2ccnc3cc(Cl)ccc23)cc1 | 50.1 | 5430 | 29.4 | 110 | 415 | 49.4 | 185 | 13.1 |  |  |  |  |  |  |  |  |  |  | 
2 | Clc1ccc2c(NCCNCc3cccnc3)ccnc2c1 | 25 | 95900 | 109 | 426 | 1800 | 225 | 882 | 53.4 |  |  |  |  |  |  |  |  |  |  | 
3 | Clc1ccc2c(NCCCNCc3ccccc3)ccnc2c1 | 51.8 | 2910 | 39.9 | 56 | 169 | 52.2 | 73 | 17.2 | 1 | 1 |  |  |  |  |  |  |  |  | 
4 | Clc1ccc2c(NCCCNCc3ccc(Br)cc3)ccnc2c1 | 68 | 4950 | 6.18 |  |  | 5.93 |  | 3.95 | 1 | 1 | 7.91 | 12.1 | 7.66 | 7.41 | 4.45 | 7.16 |  |  | 
5 | CC(C)(C)c1ccc(CNCCCNc2ccnc3cc(Cl)ccc23)cc1 | 50.3 | 2170 | 31.9 | 45 | 100 | 48.4 | 68 | 21.7 |  |  |  |  |  |  |  |  |  |  | 
6 | Clc1ccc2c(NCCCNCc3cccnc3)ccnc2c1 | 39.9 | 23300 | 73.4 | 90 |  | 260 | 317 |  | 1 | 1 |  |  |  |  |  |  |  |  | 
7 | Clc1ccc2c(NCCCNCc3cnccc3Cl)ccnc2c1 | 35.9 | 3760 | 31 | 52 | 146 | 73 | 121 | 25.7 |  |  |  |  |  |  |  |  | 0.317 | 0.267 | 
8 | Clc1ccc2c(NCCNCc3cnccc3Cl)ccnc2c1 | 23 | 6500 | 83.3 | 46 | 102 | 141 | 78 | 63.8 |  |  |  |  |  |  |  |  | 0.617 | 0.167 | 
9 | Clc1ccc2c(NCCNCc3ccncc3)ccnc2c1 | 24 | 153000 | 204 | 409 | 2530 | 375 | 752 | 60.7 |  |  |  |  |  |  |  |  |  |  | 
10 | Clc1ccc2c(NCCNCc3ccccc3)ccnc2c1 | 52 | 19400 | 7.38 |  |  | 10.9 |  | 6.41 |  | 1 | 9.3 | 12.5 | 9.3 |  | 9.62 | 9.94 | 0.383 |  | 
11 | Clc1ccc2c(NCCNCc3ccc(Br)cc3)ccnc2c1 | 69 | 6580 | 9.98 | 695 | 1610 | 9.47 | 660 | 4.1 | 1 | 1 |  |  |  |  |  |  |  |  | 4
12 | COc1ccncc1CNCCNc1ccnc2cc(Cl)ccc12 | 19 |  | 7.29 |  |  | 19 |  |  |  |  |  |  |  |  |  |  | 0.383 | 0.633 | 
13 | COc1ccc(CNCCNc2ccnc3cc(Cl)ccc23)cc1 | 18 | 5820 | 16.1 | 406 | 1810 | 14.3 | 362 | 3.22 |  |  |  |  |  |  |  |  | 0.1 | 0.45 | 4
14 | O[C@@H](c1cc(C(F)(F)F)nc2c(C(F)(F)F)cccc12)[C@H]1CCCCN1 (racemic) | 28 |  |  |  |  |  |  |  |  |  |  |  |  |  | 43.6 | 51.1 |  |  | 
15 | Clc1ccc2c(NCCCNCc3ccncc3)ccnc2c1 | 42.3 | 35900 | 76.4 | 176 | 4150 | 204 | 469 | 8.65 |  |  |  |  |  |  |  |  | 0.15 | 0.15 | 
16 | COc1ccc(CNCCCNc2ccnc3cc(Cl)ccc23)cc1 | 14 | 4810 | 50.6 | 86 | 778 | 56.2 | 95 | 6.18 |  |  |  |  |  |  |  |  | 0.3 | 1 | 
17 | CCN(CC)CCCC(C)Nc1ccnc2cc(Cl)ccc12 (centres undefined) [CHLOROQUINE PHOSPHATE] | 7 |  |  |  |  |  |  |  |  |  |  | 602 | 476 | 942 | 19.2 |  |  |  | 
18 | Fc1ccc(CNCCNc2ccnc3cc(Cl)ccc23)cc1 | 68 | 16000 | 55.2 | 350 | 608 | 45.8 | 291 | 26.4 |  |  |  |  |  |  |  |  |  |  | 
19 | CC(C)(C)c1ccc(CNCCNc2ccnc3cc(Cl)ccc23)cc1 | 47 | 10400 | 24.7 | 245 | 429 | 42.4 | 419 | 24.2 |  |  |  |  |  |  |  |  |  |  | 
20 | COc1ccncc1CNCCCNc1ccnc2cc(Cl)ccc12 | 43.2 | 4970 | 53.2 | 57 | 1040 | 86.9 | 93 | 4.76 | 1 | 1 |  |  |  |  |  |  |  |  | 
21 | C[C@@H]1CC[C@H]2[C@@H](C)C(=O)O[C@@H]3O[C@@]4(C)CC[C@@H]1[C@]32OO4 [ARTEMISININ] |  |  | 13 |  |  | 6.7 |  | 9 |  |  |  |  |  |  |  |  |  |  | 
